Bioassay records as filed in PubChem BioAssay.
HTR2A ag = mouse HTR2A agonism via beta-arrestin recruitment. P35363. 0.66% of 360,000 active. activation, % at 7.6 µM. CHO-K1 mHTR2A beta-arrestin complementation, luminescence; percent of 30 µM serotonin response;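 active means activation above a run cutoff, the mean activation of all tested compounds plus 3 SD, cut at about 14% in these data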;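 further: 0% = plate median of compound wells and 100% = 30 µM serotonin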
MC4R antag cAMP = antagonists of human melanocortin 4 receptor (MC4R); inhibition, % at 6.5 µM; MC4R-expressing cells, MTII-stimulated cAMP, LANCE TR-FRET; 0.48% of 360,000 active; P32245;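 active means inhibition above its plate's cutoff, the mean of tested wells on that plate plus 3 SD, cut at about 29% in these data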;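 further: 0% = Melanotan II alone and 100% = Melanotan II plus saturating MCL0020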
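System: U2OS-MC4R stable cell line; Technique: Eu-cAMP/anti-cAMP TR-FRET, emission 671 nm; Repeats: single well per compound; Also added: Melanotan II; Dosing: one concentration, 6.5 µM nominal; Schedule: 30-min compound, 1-h challenge, 1-h detection, room temperature.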
MC4R barr agon = agonists of human melanocortin 4 receptor (MC4R) beta-arrestin; U2OS MC4R beta-arrestin complementation, luminescence; percent of melanotan II response, DMSO zero; activation, % at 8.9 µM; 0.98% of 360,000 active; AID 540308;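 active means activation above a per-plate cutoff, the mean activation of sample wells on that plate plus 3 SD, cut at about 8% in these data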
PREPL inhibitor = human PREPL enzyme inhibition | Q4J6C6 | AID 2751 | 0.68% of 320,000 active | recombinant PREPL, fluorescence polarization activity-based probe | inhibition, % at 5.96 µM;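 further: 0% = enzyme with DMSO and 100% = wells lacking enzyme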
Target sequence (Q4J6C6 whole entry, looked up): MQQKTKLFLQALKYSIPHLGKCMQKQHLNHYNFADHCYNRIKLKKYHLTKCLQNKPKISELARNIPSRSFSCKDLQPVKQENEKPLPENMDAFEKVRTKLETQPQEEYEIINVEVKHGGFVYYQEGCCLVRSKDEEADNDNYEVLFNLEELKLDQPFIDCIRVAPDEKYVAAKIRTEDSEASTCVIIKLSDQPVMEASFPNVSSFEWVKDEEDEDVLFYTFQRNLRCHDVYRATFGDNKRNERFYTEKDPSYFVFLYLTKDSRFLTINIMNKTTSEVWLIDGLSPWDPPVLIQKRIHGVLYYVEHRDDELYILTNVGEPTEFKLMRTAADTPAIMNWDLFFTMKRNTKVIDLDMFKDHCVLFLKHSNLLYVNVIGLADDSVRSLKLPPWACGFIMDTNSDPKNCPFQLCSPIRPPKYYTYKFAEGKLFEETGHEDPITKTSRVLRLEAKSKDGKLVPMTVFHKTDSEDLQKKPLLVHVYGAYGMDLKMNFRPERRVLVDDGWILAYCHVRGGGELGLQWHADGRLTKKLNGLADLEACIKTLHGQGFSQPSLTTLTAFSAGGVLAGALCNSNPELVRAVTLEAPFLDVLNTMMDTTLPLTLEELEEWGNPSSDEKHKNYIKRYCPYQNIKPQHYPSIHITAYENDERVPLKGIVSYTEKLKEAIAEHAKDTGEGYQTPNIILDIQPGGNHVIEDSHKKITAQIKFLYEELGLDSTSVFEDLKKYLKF
NTR1 agonist = activates human neurotensin receptor 1 | P30989 | NTR1-U2OS beta-arrestin-GFP spot imaging, agonist mode | activation, % at 20 µM | 0.17% of 330,000 active | AID 493036;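 active means activation at or above 40% of the spot to cytoplasm intensity ratio, with at least 20 cells analyzed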;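 further: 0% = DMSO without peptide and 100% = 100 nM NTR1 peptide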
Hep lipid drop = modulators of hepatic lipid droplet formation | AML12 mouse hepatocytes, oleate lipid droplets, BODIPY imaging | 0.4% of 240,000 active | inhibition, % at 6.5 µM;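 active means lipid droplet intensity inhibited by at least 50%, with more than 500 cells counted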
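Assay system: AML12 hepatocytes (mouse); Probe or stimulus: oleic acid at 100 µM to induce lipid droplet formation; Dosing: compound at 6.5 µM only; Schedule: compound with oleate, overnight; Detection: fluorescence imaging, 20x objective, two fields per well; Measure: % inhibition of lipid droplet signal.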
PREPL confirm = confirmation of human PREPL enzyme inhibitors; 67% of 2,000 active; shares compounds with PREPL inhibitor; recombinant PREPL, fluorescence polarization activity probe; inhibition, % at 5.96 µM;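 further: 0% = protein with DMSO and 100% = wells lacking protein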
NTR1 ag conf = confirmation of agonists of human NTR1; shares compounds with NTR1 agonist; NTR1-U2OS beta-arrestin-GFP translocation imaging; activation, % at 20 µM; 38% of 480 active;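 active means mean activation at 20 µM of at least 40%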;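 further: 0% = DMSO without peptide and 100% = 100 nM NTR1 peptide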
cAMP nonselect = U2OS forskolin cAMP inhibition counter-screen. shares compounds with MC4R antag cAMP. parental U2OS, LANCE TR-FRET. inhibition, % at 6.5 µM. 26% of 1,600 active;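 active means mean inhibition over triplicates above the low-control well mean plus 3 SD, set per campaign, cut at about 13% in these data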;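 further: signal is single emission at 671 nm which falls as cellular cAMP rises; 0% = forskolin-stimulated wells and 100% = buffer without forskolin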
MC4R cAMP antag = human MC4R cAMP antagonism confirmation. shares compounds with MC4R antag cAMP. MC4R-expressing cells, MTII-stimulated cAMP, TR-FRET. inhibition, % at 6.5 µM. 27% of 1,600 active. AID 602195; in the data active means inhibition above about 29%;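 further: 0% = agonist stimulated wells alone and 100% = agonist stimulated wells plus saturating reference antagonist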
MC4R barr conf = human MC4R beta-arrestin agonism confirmation | activation, % at 8.9 µM | AID 602192 | shares compounds with MC4R barr agon | 31% of 2,400 active | U2OS MC4R beta-arrestin recruitment, luminescence; scaled DMSO 0%, Melanotan II 100%;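 active means mean activation across replicates above the hit cutoff set in the earlier primary screen, cut at about 8% in these data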
MOR DOR agonist = activates mu-delta opioid heterodimer, MC4R agonist counter-screen; shares compounds with MC4R barr agon; U2OS PathHunter beta-arrestin, beta-gal luminescence; percent of deltorphin B response, DMSO zero; activation, % at 9.2 µM; 5.8% of 2,400 active; AID 602194;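 active means mean activation across replicates exceeds the hit threshold derived in the earlier primary screen, cut at about 18% in these data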;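 further: 100% = deltorphin B at 0.9 µM final and 0% = DMSO alone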
MOR ag counter = counter-screen for mouse HTR2A agonists: human mu opioid receptor agonists; shares compounds with HTR2A ag; U2OS OPRM1 beta-arrestin PathHunter, luminescence; DMSO 0%, DAMGO 9.3 µM 100%; activation, % at 9.3 µM; 5.3% of 2,300 active; AID 624380;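 active means mean activation above the mean of DMSO-only wells plus 3 SD, cut at about 0.5% in these data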
HTR2A ag conf = mouse HTR2A agonism confirmed; shares compounds with HTR2A ag; CHO-K1 PathHunter beta-arrestin recruitment, luminescence; DMSO 0%, 30 µM serotonin 100%; activation, % at 7.6 µM; 19% of 2,300 active; AID 624381;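 active means mean activation across triplicates above the hit threshold derived in the original primary screen, cut at about 15% in these data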
An asterisk follows results filed as active; x = not tested or not shown; ! = not confirmed by another sample. Sampled rows, rich in hits. Any-hit rate of the full collection: about 2.7%. Unless noted, no stated cut-off is given here; in the data, active means inhibition above about 43%; inactive means the rest.

SMILES	HTR2A ag	MC4R antag cAMP	MC4R barr agon	PREPL inhibitor	NTR1 agonist	Hep lipid drop	PREPL confirm	MC4R barr conf	MOR DOR agonist	others
O=C(NCc1ccccc1)C(c1ccccc1)N(C(=O)c1csnn1)C1CCCC1 (configuration not stated)	1	11	-1	6	3	40	x	x	x
COc1ccc(/C=N/Nc2cc(C)nc3ccc(OC)cc23)c(OC)c1	-9	-12	32*	89*	17	-24	81*	57*	43*
O=C(N/N=C/c1c[nH]c2ccccc12)C1CC1(c1ccccc1)c1ccccc1 (configuration not stated)	3	13	19*	5	54*	-4	x	16*	8	NTR1 ag conf=41*
CC1CCC(C(C)C)C(OC(=O)C[n+]2cc(-c3ccc(Cl)cc3)n3c2CCCCC3)C1 (configuration not stated)	0	8	34*	47*	22	-17	44*	25*	7
Cc1c(CCOC(=O)C23CC4CC(CC(C)(C4)C2)C3)sc[n+]1CC(=O)c1ccccc1	-8	-12	9.3*	48*	37	-18	44*	x	x
CC(=O)Nc1ccc2nc(SCC(=O)N3CCOCC3)sc2c1	-2	14	-1	-10	-1	-6	x	x	x
COC(=O)COc1ccc(/C=N/NC(=O)CN(c2ccccc2OC)S(=O)(=O)c2ccccc2)cc1	-2	8	-2	-2	75*	-1	x	x	x	NTR1 ag conf=76*
CCCCCCCCCCCCCCCC[n+]1cccc(C(=O)N(CC)CC)c1	2	29*!	13*	50*	8	-38	51*	23*	4	cAMP nonselect=7;MC4R cAMP antag=50*
CC(C)C(=O)n1nc(-c2cccnc2)nc1NCc1ccc(F)cc1	2	4	0	11	1	-2	x	x	x
CCOC(=O)CCC(NC(=O)c1ccccc1C(=O)NC(CCC(=O)OCC)C(=O)OCC)C(=O)OCC (configuration not stated)	2	29*	0	13	0	2	x	x	x	cAMP nonselect=6;MC4R cAMP antag=3
O=[N+]([O-])c1ccccc1-c1ccc(/C=N/n2cnnc2)o1	-3	0	-1	8	0	x	x	x	x
O=[N+]([O-])c1ccc(Oc2cccc(Br)c2)c2ccncc12	-5	-2	0	36	8	-25	x	x	x
COc1ccc(C2CC(=O)c3cnn(-c4nc(C)cc(C)n4)c3C2)cc1 (configuration not stated)	-6	-9	-4	10	3	2	x	x	x
COc1ccc(N2CCN(c3nc(NCCc4ccc(OC)c(OC)c4)nc(OC)n3)CC2)cc1	0	17	2	35	44*	-15	x	x	x	NTR1 ag conf=32
O=c1oc(-c2ccc(O)c(O)c2)cc2cccc(O)c12	-5	-14	-2	67*	2	x	38	x	x
COc1ccc(Cn2c(SCc3ccccc3C)nc3cc(OC)c(OC)cc3c2=N)cc1	-8	14	26*	62*	31	x	59*	7	27*
O=C(N/N=C/c1cn(-c2cccs2)nc1-c1ccccc1)c1ccccc1Br	2	3	-2	-4	6	11	x	x	x
COc1ccc(C(C)(O)c2nc(-c3ccc(F)cc3OC)cs2)cc1 (configuration not stated)	3	-4	0	x	x	x	x	x	x
COC(=O)c1ccc2c(c1)C(C)(C)C(/C=C/c1ccc(O)cc1)=[N+]2C	-5	-3	-6	-281	46*	119*	x	x	x	NTR1 ag conf=51*
CC(C)Cn1c(N)c(C(=O)CSc2ncccn2)c(=O)n(C)c1=O	2	-9	-3	1	1	x	x	x	x
O=C(Nc1ccccn1)c1ccc(C(=O)Nc2ccccn2)cc1	0	24	2	3	-1	13	x	x	x
Cc1ccc(F)cc1C(=O)N1CCCC(C)(C(=O)NS(=O)(=O)C2CC2)C1 (configuration not stated)	-3	4	-2	x	x	x	x	x	x
O=C(C1CCN(c2ncnc3c2nc2n3CCCCC2)CC1)N1CCN(c2cccc(Cl)c2)CC1	18*	5	1	49*	15	-13	47*	x	x	MOR ag counter=-1;HTR2A ag conf=-1
CN(c1ccc(OCC(=O)OCC(=O)c2c(N)n(C)c(=O)n(C)c2=O)cc1)S(=O)(=O)c1ccc2ccccc2c1	3	-24	1	-10	2	4	x	x	x
Cc1c(CN2CCC(CO)(CCOc3ccccc3)CC2)[nH]c2c(Cl)cccc12	4	5	22*	-1	67*	12	x	19*	17	NTR1 ag conf=34
SMILES	HTR2A ag	MC4R antag cAMP	MC4R barr agon	PREPL inhibitor	NTR1 agonist	Hep lipid drop	PREPL confirm	MC4R barr conf	MOR DOR agonist	others
CS(=O)(=O)N(CC(=O)NCc1ccco1)c1ccc(OCc2ccccc2)cc1	-4	15	1	1	-1	3	x	x	x
O=C(NC1CCSc2ccccc21)c1ccc(F)cc1 (configuration not stated)	-1	-1	2	-2	0	2	x	x	x
Cc1ccsc1/C=N/Nc1nc2ccccc2s1	-1	-6	9.9*	46*	25	-3	55*	-1	6
CCCCCCCCCCn1c2c(c(=N)c3c1CCC3)CCC2	-4	-10	17*	44*	42*	x	44*	11*	19*
CCc1noc(C)c1C(=O)Nc1nc(-c2ccccc2)c(C(C)=O)s1	35*	5	0	80*	0	x	4	x	x	MOR ag counter=-1;HTR2A ag conf=9
Cc1cc(C)c(NC(=S)NC(=O)c2ccc(-c3ccccc3)cc2)c(C)c1	0	32*	-1	15	x	-8	x	x	x	cAMP nonselect=-12;MC4R cAMP antag=-17
